# Source: PubChem BioAssay
# Most compounds without a hit are left out; they make up all but 3.5% or so of the library.
# RGS4 act = potentiators or activators of RGS4; HEK293 M3R/inducible RGS4, carbachol calcium flux Fluo4; hits give low values; B-score at 10 µM; hit rate 0.92% among 310,000;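 active = B-score of the integrated calcium signal more than 4 SD below the library mean, with starting fluorescence not abnormally high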;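 also: negative B-score means reduced calcium response which marks RGS4 activation or potentiation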
#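 Also added: carbachol at ECmax as muscarinic agonist stimulus; Assay system: HEK293 cells with stable M3R and inducible RGS4; Timing: overnight RGS4 induction, 30 min dye load 37 °C, 20 min compound RT; Measured by: Fluo4-AM (2 µM) calcium-flux fluorescence, kinetic read.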
# RGS4 inh = human RGS4 inhibition; B-score at 10 µM; AID 463165; P49798; hit rate 0.45% among 310,000; HEK293 M3R/RGS4 inducible, Fluo-4 calcium flux; hits give high values; triggered by carbachol at its EC20;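 active = B-score, a plate-corrected calcium signal, over three deviations above library mean, with baseline fluorescence within five deviations of library mean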;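 also: RGS4 expression induced by doxycycline in cells with stable M3 receptor; B-score is computed from the integrated fluorescence ratio over baseline after carbachol; higher B-score means a larger calcium signal and so more RGS4 inhibition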
# Target sequence (P49798 whole entry, looked up): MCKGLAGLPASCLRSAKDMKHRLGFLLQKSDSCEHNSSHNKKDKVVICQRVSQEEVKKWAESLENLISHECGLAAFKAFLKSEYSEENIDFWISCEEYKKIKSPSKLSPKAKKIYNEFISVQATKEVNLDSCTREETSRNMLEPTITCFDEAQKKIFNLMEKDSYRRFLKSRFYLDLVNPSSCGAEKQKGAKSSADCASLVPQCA
# MrgX1 agonist = human MrgX1 receptor agonism, primary screen; hit rate 0.44% among 310,000; AID 588627; B-score at 10 µM; MrgX1-HEK293 cells, Fluo-4 calcium fluorescence, agonist mode; hits give high values; Q96LB2;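 active = calcium response B-score plate-corrected fluorescence ratio at least 3 library SD, with starting fluorescence B-score inside 5 SD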
# Target sequence (Q96LB2 whole entry, looked up): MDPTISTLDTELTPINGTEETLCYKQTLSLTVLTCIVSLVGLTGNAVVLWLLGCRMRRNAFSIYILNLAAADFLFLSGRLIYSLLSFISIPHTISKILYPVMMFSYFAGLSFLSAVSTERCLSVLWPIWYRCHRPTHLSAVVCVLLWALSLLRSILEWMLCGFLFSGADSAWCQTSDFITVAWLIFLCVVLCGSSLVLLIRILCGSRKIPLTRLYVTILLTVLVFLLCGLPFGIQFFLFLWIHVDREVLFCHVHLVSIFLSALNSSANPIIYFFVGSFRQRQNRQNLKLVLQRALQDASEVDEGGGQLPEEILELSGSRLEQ
#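 Assay system: MrgX1-expressing HEK293 cells / Amount: fifteen thousand cells per well / Doses: test compound in the initial addition of three / Timing: cells plated overnight, dye loaded 0.5 h 37 °C, 0.5 h room temperature / Technique: kinetic calcium dye fluorescence, Fluo-4 NW / Control set: positive and negative controls per plate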
# MrgX1 allo act = allosterically activates human MrgX1 receptor signaling; MrgX1-HEK293, Fluo-4 calcium flux, FDSS; hits give high values; B-score at 10 µM; hit rate 0.63% among 310,000; AID 588675;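 active = plate-corrected calcium response at least 3 library SD above typical, normal starting fluorescence, not activating the receptor alone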;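 also: compound read alongside a low EC10 to EC30 dose of BAM8-22 agonist; peak minus trough fluorescence over baseline measured at the second addition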
# MrgX1 antagonist = blocks BAM8-22 activation of human MrgX1 receptor; Q96LB2; hit rate 1.3% among 310,000; AID 588676; B-score at 10 µM; MRGX1-HEK293 calcium flux, Fluo-4, BAM8-22 antagonism; hits give low values;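 active = calcium-response B-score plate-corrected more than 3 library SD below zero, starting fluorescence within 5 deviations, no agonist response on first addition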;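 also: peak minus trough fluorescence over baseline after final BAM8-22 challenge near maximal dose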
# MrgX1 ant reconf = reconfirmed antagonist of human MrgX1 receptor signaling | shares compounds with MrgX1 antagonist | MrgX1-HEK293, BAM8-22 calcium flux, Fluo-4; hits give low values | remaining BAM8-22 calcium response % of control (hits give low values), % at 10 µM | hit rate 19% among 2,300 | AID 602420;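 active = remaining agonist calcium response no higher than 100% minus 3 SD of agonist-only control wells, with starting fluorescence near control levels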;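 also: agonist BAM8-22 given at a near maximal EC90 to ECmax level; peak minus minimum fluorescence divided by baseline after agonist addition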
# HEK293 Ca flux = counter-screen for MrgX1 antagonists: effect in parental HEK293 cells; shares compounds with MrgX1 antagonist; fluorescence ratio F(max-min)/F0 at 10 µM; hit rate 2% among 4,000; Fluo-4 calcium fluorescence, FDSS; AID 624111;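 active = duplicate-averaged calcium fluorescence ratio at least three times the standard deviation of buffer wells, a nonspecific response in parental cells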
# HEK293 Ca counter = counter-screen for MrgX1 allosteric activators: effect in parental HEK293 cells. hit rate 0.4% among 4,000. fluorescence ratio F(max-min)/F0 at 10 µM. parental HEK293 calcium flux, Fluo-4 fluorescence ratio; hits give high values. shares compounds with MrgX1 antagonist;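 active = calcium fluorescence ratio, averaged over duplicates, at least 3 SD of the buffer-well ratio, meaning a nonspecific response in receptor-free cells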;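 also: untransfected parental HEK293 lacking MrgX1 used as counterscreen for MrgX1 allosteric activators; fluorescence change taken during the second addition on a kinetic imager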
# HEK293 Ca cntr2 = MrgX1 activator counter-screen hit in parental HEK293 cells; hit rate 8.7% among 4,000; shares compounds with MrgX1 antagonist; fluorescence ratio F(max-min)/F0 at 10 µM; Fluo-4 calcium fluorescence (FDSS); hits give high values;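 active = calcium fluorescence ratio at least three times the spread of buffer wells, meaning a non-specific response in parental cells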
# * marks the source's active call; other numbers are inactive results; i = inactive; x = no result shown; ! = a repeat was not active.
SMILES,RGS4 act,RGS4 inh,MrgX1 agonist,MrgX1 allo act,MrgX1 antagonist,MrgX1 ant reconf,HEK293 Ca flux,HEK293 Ca counter,HEK293 Ca cntr2
CCn1c(=NC(=O)CN2C(=O)CCC2=O)sc2c(OC)ccc(OC)c21,i,i,i,i,-8.2*,i,i,i,i
COC(CNC(=O)C(=O)NCC1OCCN1C(=O)c1ccc(Cl)cc1)OC (stereo not drawn),i,i,i,i,i,x,x,x,x
Cc1ccc(C(=O)/C=C/N(C)C)o1,i,i,i,i,i,x,x,x,x
CCCSc1nc2c(c(=O)[nH]c(=O)n2C)n1Cc1ccccc1,i,i,i,i,i,x,x,x,x
Cn1c(=O)oc2cc(S(=O)(=O)N3CCCC(C(=O)NCCN4CCOCC4)C3)ccc21 (stereo not drawn),x,x,i,i,-4.6*,i,i,i,i
CN1CCN(C(c2ccccc2)c2ccc(Cl)cc2)CC1 (stereo not drawn),x,x,i,i,i,x,x,x,x
Cc1cccc(OCCCC(=O)NC2CCCCC2)c1,i,i,i,i,-6.7*,i,i,i,i
COc1ccc(Nc2oc(-c3ccc(OC)cc3)nc2C#N)cc1,i,i,i,i,-5.8*,i,i,i,i
CCc1cccc2cc3c(N)c(C(=O)Nc4ccc(S(=O)(=O)N5CCCC5)cc4)sc3nc12,i,i,i,i,-9.7*,i,0.41*,i,i
O=C(NCc1ccc(F)cc1)C(c1cccnc1)N(C(=O)c1csnn1)c1ccccc1 (stereo not drawn),i,i,i,i,i,x,x,x,x
COc1ccc(C(=O)N2CCOC2CNC(=O)C(=O)NCc2ccc(F)cc2)cc1 (stereo not drawn),i,i,i,i,-5.1*,i,i,i,i
Cc1ccc(C(=O)C(C)N2C(=O)NC(C)(c3ccccc3)C2=O)cc1 (stereo not drawn),i,i,i,i,i,x,x,x,x
Cn1c(=O)n(Cc2ccc(Br)cc2)c2ccccc21,i,i,i,i,-9.3*,i,i,i,i
CN1CCN(C2=Nc3c(Cl)cc(Cl)c4cccc2c34)CC1,i,i,i,i,-5.8*,i,i,i,49*
CC1CCc2sc(C(=O)OCC(=O)NCc3ccc(F)cc3)cc2C1 (stereo not drawn),i,i,i,i,-21*,i,i,i,i
COc1cccc(-c2nn(-c3ccccc3)cc2C(=O)O)c1,i,i,i,i,i,x,x,x,x
O=c1ccc(Oc2nc(N3CCCCC3)nc(N3CCCCC3)n2)n[nH]1,i,i,i,i,-5.5*,i,i,i,i
COC(=O)c1ccccc1NC(=O)CSCC(=O)Nc1ccc(F)cc1,i,i,i,i,i,x,x,x,x
CCOC(=O)c1cc([N+](=O)[O-])sc1NC(=O)c1ccc(S(=O)(=O)N2CC3(C)CC2CC(C)(C)C3)cc1 (stereo not drawn),-9.1*,i,i,i,-11*,i,0.48*,i,i
N#Cc1nc(-c2ccc(F)cc2)oc1NCc1ccccc1,i,i,i,i,i,x,x,x,x
S=C(Nc1ccc(Cl)cc1)Nc1cccc2cnccc12,i,i,i,i,-5.2*,i,i,i,i
Cc1ccc2c(c1)cc(CN(Cc1ccc3c(c1)OCO3)S(=O)(=O)c1ccccc1)c1nnnn12,i,i,i,i,-4.5*,i,i,i,i
CC(=O)NCCN=C(C)c1sc2ccccc2c1O,i,i,i,i,i,x,x,x,x
O=C(NCc1ccc(Cl)cc1)C(=O)NCC(c1cccnc1)N1CCN(c2ccc(F)cc2)CC1 (stereo not drawn),i,i,i,i,-4.7*,77%*,i,i,i
Cc1cccc(NC(=O)c2ccc(C(=O)c3ccccc3)cc2)n1,i,i,i,i,-4.9*,77%*,i,i,i
SMILES,RGS4 act,RGS4 inh,MrgX1 agonist,MrgX1 allo act,MrgX1 antagonist,MrgX1 ant reconf,HEK293 Ca flux,HEK293 Ca counter,HEK293 Ca cntr2
Cc1ccc(C)c(S(=O)(=O)N2CCCCC2CCNC(=O)C(=O)NCc2ccncc2)c1 (stereo not drawn),i,i,i,i,i,x,x,x,x
CN(C)CCCNc1ncnc2oc(-c3ccccc3)c(-c3ccccc3)c12,i,i,i,i,i,x,x,x,x
COc1ccc2[nH]c(C)cc(=O)c2c1,i,i,i,i,i,x,x,x,x
CCCCCOc1ccc(C(=O)CCC(=O)N2CCCC2)cc1,i,i,i,i,i,x,x,x,x
CCOC(=O)c1nc(C)nc(Sc2n[nH]c(-c3ccccc3)n2)c1C,i,i,i,i,i,x,x,x,x
Cc1ccc(C(=O)Nc2cccc(NC(=O)c3cccs3)c2)c(C)c1,i,i,i,i,i,x,x,x,x
CCN(C(=O)COC(=O)c1oc2ccc(OC)cc2c1C)C1CCCCC1,i,i,i,i,i,x,x,x,x
CCOc1ccc(N(CC(=O)NC2CCCC2)S(=O)(=O)c2c(C)noc2C)cc1,i,i,i,i,-4.8*,65%*,i,i,i
Cc1[nH]c2ccccc2c1-c1nc(-c2ccc(Cl)cc2)nnc1-c1ccccc1,i,i,i,i,i,x,x,x,x
CCc1ccc2nc(SCC(=O)Nc3nnc(C)s3)c(C)cc2c1,i,i,i,i,-6.2*,83%*,i,i,i
CC(C)c1ccc(-c2nc(N3CCCC3)nc3n[nH]c(N)c23)cc1,i,i,i,i,-5.4*,i,i,i,i
C[C@H]1CN=C(Nc2ccccc2)N1CCCC1CCCCC1,i,i,i,i,-6.1*,i,i,i,i
Cc1cc(C)nc(NS(=O)(=O)c2ccc(N)cc2)n1,i,i,i,i,-4.7*!,i,i,i,i
CCOC(=O)c1sc(NC(=O)c2ccc(C)o2)nc1C,i,i,i,i,-8*,i,i,i,i
